Data as given in ChEMBL document CHEMBL3865785, “Dopaminergic isoquinolines with hexahydrocyclopenta[ij]-isoquinolines as D2-like selective ligands” (Eur J Med Chem, 2016).

How the values were obtained:
[1] = species on record: Homo sapiens; assay: Selectivity ratio of Ki for D1-like dopaminergic receptor (unknown origin) in striatal membranes to Ki for D2-like dopaminergic receptor (unknown origin) in striatal membranes; assay type: cell membranes
[2] = Displacement of [3H]SCH23390 from D1-like dopaminergic receptor (unknown origin) in striatal membrane measured after 1 hr by liquid scintillation counting method; assay type: cell membranes, Homo sapiens, Striatum
How it was run: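 Striatal membranes homogenized in 50 mM Tris-HCl pH 7.4, centrifuged twice at 20000 g. Resuspended in Tris with 5 mM MgSO4, 0.5 mM EDTA, 0.02% ascorbic acid. 100 µg protein incubated 1 h at 25 °C with 0.25 nM (final) [3H]SCH 23390 plus drug. Nonspecific binding defined with 30 μM SK&F 38393. GF/B filtration, scintillation counting. Mean ± SEM, n = 3.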

[3] = Displacement of [3H]raclopride from D2-like dopaminergic receptor (unknown origin) in striatal membrane measured after 1 hr by liquid scintillation counting method; assay type: cell membranes, Homo sapiens, Striatum
How it was run: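 Striatal membranes washed by four 20000 g centrifugations. Resuspended in Tris buffer with 120 mM NaCl, 5 mM KCl, 1 mM CaCl2, 1 mM MgCl2, 0.1% ascorbic acid. 200 µg protein incubated 1 h at 25 °C with 0.5 nM (final) [3H]raclopride plus drug. Nonspecific binding defined with 50 µM apomorphine. Filtration, scintillation counting. Mean ± SEM, n = 3.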

[4] = Cytotoxicity against HUVEC assessed as reduction in cell viability at 30 uM measured after 24 hrs by MTT assay relative to control; assay type: toxicity, cell-based; conditions: human
How it was run: (§1)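 Neutrophils isolated from healthy-donor buffy coats by Ficoll-Hypaque gradient; HUVEC from collagenase isolation, passage ≤1. Cells at 10^5 per 100 µL supplemented RPMI, incubated 24 h at 37 °C with or without compound (30 μM). MTT added (solution made at 2 mg/mL in PBS), further 3 h at 37 °C; colorimetric readout vs vehicle. Mean ± SEM, n = 3 independent experiments.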

[5] = Induction of apoptosis in human neutrophils assessed as late apoptotic cells at 30 uM measured after 24 hrs by Annexin-V-FITC/propidium iodide staining-based flow cytometric analysis (reference value: 0.06%); assay type: cell-based; conditions: neutrophil
[6] = Induction of apoptosis in human neutrophils assessed as early apoptotic cells at 30 uM measured after 24 hrs by Annexin-V-FITC/propidium iodide staining-based flow cytometric analysis (reference value: 1.1%); assay type: cell-based; conditions: neutrophil
[7] = Induction of apoptosis in human neutrophils assessed as viable cells at 30 uM measured after 24 hrs by Annexin-V-FITC/propidium iodide staining-based flow cytometric analysis (reference value: 93.52%); assay type: cell-based, Neutrophil; conditions: read-out: Activity
[8] = Induction of apoptosis in HUVEC at 30 uM measured after 24 hrs by Annexin-V-FITC/propidium iodide staining-based flow cytometric analysis; assay type: cell-based; conditions: human
[9] = Induction of apoptosis in human neutrophils assessed as necrotic cells at 30 uM measured after 24 hrs by Annexin-V-FITC/propidium iodide staining-based flow cytometric analysis (reference value: 5.33%); assay type: cell-based; conditions: neutrophil
[10] = Cytotoxicity against human neutrophils assessed as reduction in cell viability at 30 uM measured after 24 hrs by MTT assay relative to control; assay type: toxicity, cell-based; conditions: neutrophil; how it was run: as §1

Row | Compound | Ratio Ki [1] | Ki [2] | pKi [2] | Ki [3] | pKi [3] | Activity [4] | Activity [5] | Activity [6] | viability at 24 h, 30 µM [7] | Activity [8] | Activity [9] | Activity [10]
1 | C/C=C/C1c2cc(OC)c(OC)cc2CCN1C (centres undefined) | 1.24 | 18.3 µM | 4.74 | 14.7 µM | 4.833 |  |  |  |  |  |  | 
2 | Oc1cc2c3c(c1O)C(c1ccccc1)CC3NCC2 (centres undefined) |  |  |  |  |  | Non-Toxic | 0.05% | 0.08% | 95.3% | Non-Toxic | 4.53% | Non-Toxic
3 | CN1CCc2cc(O)c(O)c3c2C1CC3c1ccccc1 (centres undefined) |  |  |  |  |  | Non-Toxic | 3.06% | 0.15% | 94.7% | Non-Toxic | 5.05% | Non-Toxic
4 | C=CCN1CCc2cc(OC)c(OC)cc2C1/C=C/C (centres undefined) | 2.72 | 37.6 µM | 4.432 | 13.8 µM | 4.86 |  |  |  |  |  |  | 
5 | C/C=C/C1NCCc2cc(OC)c(OC)cc21 (centres undefined) | 5.15 | 45.6 µM | 4.347 | 8.86 µM | 5.059 |  |  |  |  |  |  | 
6 | COc1cc2c(cc1OC)C(/C=C/c1ccccc1)N(C)CC2 (centres undefined) | 14.2 | 6.2 µM | 5.251 | 0.436 µM | 6.376 |  |  |  |  |  |  | 
7 | C=CCN1CCc2cc(OC)c(OC)cc2C1/C=C/c1ccccc1 (centres undefined) | 6.58 | 7.68 µM | 5.133 | 1.17 µM | 5.942 |  |  |  |  |  |  | 
8 | C=CCN1CCc2cc(O)c(O)cc2C1/C=C/c1ccccc1 (centres undefined) | 147 | 6.04 µM | 5.267 | 0.041 µM | 7.408 | Non-Toxic | 0.16% | 0.15% | 93.6% | Non-Toxic | 6.11% | Non-Toxic
9 | C/C=C/C1NCCc2cc(O)c(O)cc21 (centres undefined) | 126 | 57.7 µM | 4.246 | 0.458 µM | 6.352 |  |  |  |  |  |  | 
10 | Oc1cc2c(cc1O)C(/C=C/c1ccccc1)NCC2 (centres undefined) | 6.73 | 9.57 µM | 5.048 | 1.42 µM | 5.869 |  |  |  |  |  |  | 
11 | C=CCN1CCc2cc(O)c(O)c3c2C1CC3c1ccccc1 (centres undefined) |  |  |  |  |  | Non-Toxic | 0.33% | 6.86% | 89.9% | Non-Toxic | 3.03% | Toxic

Continued by falling Ki [2], values first:

Row | Ratio Ki [1] | Ki [2] | pKi [2] | Ki [3] | pKi [3] | Compound | Activity [4] | Activity [5] | Activity [6] | viability at 24 h, 30 µM [7] | Activity [8] | Activity [9] | Activity [10]
12 | 0.74 | 4.56 µM | 5.36 | 6.18 µM | 5.244 | COc1cc2c(cc1OC)C(/C=C/c1ccccc1)NCC2 (centres undefined) |  |  |  |  |  |  | 
13 | 55.9 | 3.19 µM | 5.498 | 0.057 µM | 7.264 | CN1CCc2cc(O)c(O)cc2C1/C=C/c1ccccc1 (centres undefined) | Non-Toxic | 0.12% | 3.24% | 89.7% | Non-Toxic | 6.94% | Non-Toxic
14 | 95.2 | 1.71 µM | 5.766 | 0.018 µM | 7.749 | C=CCN1CCc2cc(O)c(O)cc2C1/C=C/C (centres undefined) | Non-Toxic | 0.11% | 0.28% | 93.5% | Non-Toxic | 0.1% | Non-Toxic
15 | 17.9 | 1.29 µM | 5.897 | 0.072 µM | 7.181 | C/C=C/C1c2cc(O)c(O)cc2CCN1C (centres undefined) | Non-Toxic | 0.3% | 3.95% | 93.3% | Non-Toxic | 2.43% | Non-Toxic
16 | 0.98 | 0.55 µM | 6.26 | 0.56 µM | 6.837 | NCCc1ccc(O)c(O)c1 [DOPAMINE] |  |  |  |  |  |  | 
